In data set [1] the test system is Canis familiaris. Description: Cardiotoxicity in spontaneously respiring dog assessed as time of increase in heart rate at 200 mg/kg, iv relative to control. To be noted: in vivo. Also noted: dose 200 mg/kg, route intravenous. Type of data set: toxicity, organism-based, Canis lupus familiaris. Summed up: (§1)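 Anesthetized, spontaneously respiring dogs. Heart rate was taken from a lead II EKG, and blood pressure from the right femoral artery by transducer. The increase in heart rate (beats/min) was scored on a graded scale with more than 4 dogs per dose, and its duration was recorded. Drugs were dissolved fresh in distilled water, diluted in physiological saline and kept on ice.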

In data set [2] the test system is Canis familiaris. Description: Bronchodilator activity in dog assessed as degree of inhibition of carbachol or histamine-induced bronchoconstriction at 100 to 200 mg/kg, id relative to control. Type of data set: functional, Canis lupus familiaris. Conditions: dose mg/kg 100-200; route intraduodenal. Summed up: (§2)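 Anesthetized dogs, trachea cannulated with a nonbreathing valve. Bronchoconstriction induced by iv carbachol (2–4 μg/kg) or histamine diphosphate (20–50 μg/kg) in separate animals, and airway pressure recorded by transducer. Drug stocks were made fresh in distilled water, diluted in saline and kept on ice. Read-out was percent inhibition of control constriction, averaged over at least three dogs per dose at the higher dose. Carbachol and histamine data were combined.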

Data set [3] relates to Canis familiaris. Description: Bronchodilator activity in dog assessed as degree of inhibition of carbachol or histamine-induced bronchoconstriction at 430 to 860 mg/kg, it relative to control. The format is functional, Canis lupus familiaris. Conditions: dose mg/kg 430-860; route endotracheal. Summed up: as §2
The test system of data set [4] is Canis familiaris. Description: Bronchodilator activity in dog assessed as time of inhibition of carbachol or histamine-induced bronchoconstriction at 200 mg/kg, iv relative to control. The format is functional, Canis lupus familiaris. The method, boiled down:
(§3)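 Dog airway model: anesthetized, cannulated via a nonbreathing valve, with airway pressure changes recorded after iv carbachol (2–4 μg/kg) or histamine diphosphate (20–50 μg/kg) challenge, each agonist in different animals. Compounds were given iv, intraduodenally or intratracheally from fresh aqueous stocks diluted in saline. Duration (h) of inhibition of induced bronchoconstriction was followed, and the two agonist datasets were pooled.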

In data set [5] the test system is Canis familiaris. Description: Cardiotoxicity in spontaneously respiring dog assessed as degree of increase in heart rate at 200 mg/kg, iv relative to control. Conditions: in vivo. Also noted: dose 200 mg/kg, route intravenous. The format is toxicity, organism-based, Canis lupus familiaris. Summed up:
as §1

The subject of data set [6] is Canis familiaris. Description: Bronchodilator activity in dog assessed as time of inhibition of carbachol or histamine-induced bronchoconstriction at 100 to 200 mg/kg, id relative to control. Type of data set: functional, Canis lupus familiaris. To be noted: dose mg/kg 100-200; route intraduodenal. Summed up:
as §3

Data set [7] deals with Canis familiaris. Description: Bronchodilator activity in dog assessed as degree of inhibition of carbachol or histamine-induced bronchoconstriction at 200 mg/kg, iv relative to control. To be noted: Canis lupus familiaris. The format is functional. The method, boiled down: as §2
The subject of data set [8] is Canis familiaris. Description: Bronchodilator activity in dog assessed as time of inhibition of carbachol or histamine-induced bronchoconstriction at 430 to 860 mg/kg, it relative to control. The format is functional, Canis lupus familiaris. Conditions: dose mg/kg 430-860; route endotracheal. The method, boiled down: (§4)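 Anesthetized dogs with an airway cannula and a nonbreathing valve. Bronchoconstriction was induced by iv carbachol (2–4 μg/kg) or histamine diphosphate (20–50 μg/kg) and read as change in airway pressure by transducer. Each compound was tested against both agonists in different dogs, and the results were combined and averaged. Effect is % inhibition of control constriction, with at least three dogs per dose. Drugs were dissolved fresh in distilled water, diluted in saline and kept on ice.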

Data set [9] concerns Canis familiaris. Description: Cardiotoxicity in spontaneously respiring dog assessed as time of increase in heart rate at 20 to 100 mg/kg, iv relative to control. Also noted: dose 20-100 mg/kg, route intravenous. Conditions: in vivo. Type of data set: toxicity, organism-based, Canis lupus familiaris. Summed up: as §1
Data set [10] has as its system Canis familiaris. Description: Bronchodilator activity in dog assessed as degree of inhibition of carbachol or histamine-induced bronchoconstriction at 50 to 100 mg/kg, id relative to control. Type of data set: functional, Canis lupus familiaris. To be noted: dose mg/kg 50-100; route intraduodenal. Summed up:
as §2

In data set [11] the test system is Canis familiaris. Description: Bronchodilator activity in dog assessed as time of inhibition of carbachol or histamine-induced bronchoconstriction at 50 to 100 mg/kg, id relative to control. Type of data set: functional, Canis lupus familiaris. To be noted: dose mg/kg 50-100; route intraduodenal. The method, boiled down: as §4
Data set [12] relates to Canis familiaris. Description: Cardiotoxicity in spontaneously respiring dog assessed as degree of increase in heart rate at 20 to 100 mg/kg, iv relative to control. Type of data set: toxicity, organism-based, Canis lupus familiaris. Details: dose 20-100 mg/kg, route intravenous. Conditions: in vivo. The method, boiled down: as §1
Data set [13] concerns Canis familiaris. Description: Bronchodilator activity in dog assessed as degree of inhibition of carbachol or histamine-induced bronchoconstriction at 20 to 100 mg/kg, iv relative to control. The format is functional, Canis lupus familiaris. Conditions: dose mg/kg 20-100. The method, boiled down: as §2
In data set [14] the test system is Canis familiaris. Description: Bronchodilator activity in dog assessed as time of inhibition of carbachol or histamine-induced bronchoconstriction at 400 to 800 mg/kg, it relative to control. Type of data set: functional, Canis lupus familiaris. To be noted: dose mg/kg 400-800; route endotracheal. Summed up: as §3
Data set [15] concerns Canis familiaris. Description: Bronchodilator activity in dog assessed as time of inhibition of carbachol or histamine-induced bronchoconstriction at 20 to 100 mg/kg, iv relative to control. The format is functional, Canis lupus familiaris. To be noted: dose mg/kg 20-100. Summed up: as §3
The test system of data set [16] is Canis familiaris. Description: Bronchodilator activity in dog assessed as degree of inhibition of carbachol or histamine-induced bronchoconstriction at 400 to 800 mg/kg, it relative to control. Type of data set: functional, Canis lupus familiaris. Conditions: dose mg/kg 400-800; route endotracheal. Summed up: as §2
In data set [17] the test system is Canis familiaris. Description: Bronchodilator activity in dog assessed as degree of inhibition of carbachol or histamine-induced bronchoconstriction at 100 to 200 mg/kg, iv relative to control. Type of data set: functional, Canis lupus familiaris. Conditions: dose mg/kg 100-200. Summed up:
as §2

In data set [18] the test system is Canis familiaris. Description: Bronchodilator activity in dog assessed as time of inhibition of carbachol or histamine-induced bronchoconstriction at 100 to 200 mg/kg, iv relative to control. The format is functional, Canis lupus familiaris. To be noted: dose mg/kg 100-200. The method, boiled down:
as §3

The subject of data set [19] is Canis familiaris. Description: Cardiotoxicity in spontaneously respiring dog assessed as time of increase in heart rate at 100 to 200 mg/kg, iv relative to control. The format is toxicity, organism-based, Canis lupus familiaris. Also noted: dose 100-200 mg/kg, route intravenous. To be noted: in vivo. The method, boiled down: as §1
Data set [20] has as its system Canis familiaris. Description: Cardiotoxicity in spontaneously respiring dog assessed as degree of increase in heart rate at 100 to 200 mg/kg, iv relative to control. Type of data set: toxicity, organism-based, Canis lupus familiaris. Also noted: dose 100-200 mg/kg, route intravenous. Conditions: in vivo. Summed up: as §1
Data set [21] deals with Canis familiaris. Description: Cardiotoxicity in spontaneously respiring dog assessed as time of increase in heart rate at 2000 to 2700 mg/kg, it relative to control. The format is toxicity, organism-based, Canis lupus familiaris. Details: dose 2000-2700 mg/kg, route endotracheal. Conditions: in vivo, inhaled_or_intranasal. The method, boiled down:
as §1

In data set [22] the test system is Canis familiaris. Description: Bronchodilator activity in dog assessed as time of inhibition of carbachol or histamine-induced bronchoconstriction at 2000 to 2700 mg/kg, it relative to control. Type of data set: functional, Canis lupus familiaris. To be noted: dose mg/kg 2000-2700; route endotracheal. The method, boiled down: as §3
The test system of data set [23] is Canis familiaris. Description: Bronchodilator activity in dog assessed as time of inhibition of carbachol or histamine-induced bronchoconstriction at 30 to 60 mg/kg, iv relative to control. Conditions: dose mg/kg 30-60. The format is functional, Canis lupus familiaris. The method, boiled down: as §3
Data set [24] has as its system Canis familiaris. Description: Bronchodilator activity in dog assessed as degree of inhibition of carbachol or histamine-induced bronchoconstriction at 30 to 60 mg/kg, iv relative to control. Type of data set: functional, Canis lupus familiaris. Conditions: dose mg/kg 30-60. Summed up: as §2
Data set [25] relates to Canis familiaris. Description: Cardiotoxicity in spontaneously respiring dog assessed as degree of increase in heart rate at 2000 to 2700 mg/kg, it relative to control. The format is toxicity, organism-based, Canis lupus familiaris. Also noted: dose 2000-2700 mg/kg, route endotracheal. To be noted: in vivo, inhaled_or_intranasal. Summed up:
as §1

Data set [26] has as its system Canis familiaris. Description: Cardiotoxicity in spontaneously respiring dog assessed as degree of increase in heart rate at 30 to 60 mg/kg, iv relative to control. Details: dose 30-60 mg/kg, route intravenous. To be noted: in vivo. The format is toxicity, organism-based, Canis lupus familiaris. The method, boiled down:
as §1

Data set [27] relates to Canis familiaris. Description: Bronchodilator activity in dog assessed as degree of inhibition of carbachol or histamine-induced bronchoconstriction at 2000 to 2700 mg/kg, it relative to control. Type of data set: functional, Canis lupus familiaris. Conditions: dose mg/kg 2000-2700; route endotracheal. Summed up: as §2

Each structure is given as a SMILES string.

On to `CC(C)(C)CC(=O)Oc1ccc([C@@H](O)CNC(C)(C)C)cc1OC(=O)CC(C)(C)C.Cl`, for which the Time in data set [1] was under 1 h; in [4], over 4 h; in [6], under 5 h; in [8], under 3 h. Moreover, the “inhibition (INH)” value was 45% in data set [2] and 20% in data set [3]. For the same molecule, the Activity in data set [5] turned out to be 20%. Also, in data set [7], the inhibition in vivo at 200 mg/kg was over 70%.
Consider `CC(C)(C)NC[C@H](O)c1ccc(OC(=O)C(C)(C)C)c(OC(=O)C(C)(C)C)c1.Cl`, for which the Time in data set [9] was under 2 h; in [11], 3 h; in data set [14], under 2 h; in [15], 3 h. The “inhibition (INH)” value in data set [10] is over 70%; in [13], over 70%; in data set [16], 45%. For the same molecule, in [12], the Activity worked out at 20 beats/min.
With `CC(C)(C)NC[C@H](O)c1ccc(OC(=O)C2CCCCC2)c(OC(=O)C2CCCCC2)c1.Cl`, the “inhibition (INH)” value in data set [17] came to 45%. In addition, the Time in data set [18] was under 5 h; in data set [19], under 3 h. For the same molecule, the Activity in [20] is on record as 20%.
With `CC(C)(C)NC[C@H](O)c1ccc(OC(=O)c2ccccc2)c(OC(=O)c2ccccc2)c1.Cl`, the figures for the Time in data set [21], in [22] and in data set [23] were 1 h, 4 h and under 4 h, respectively. Moreover, the “inhibition (INH)” value in data set [24] was 45%; in [27], over 70%. Also, the Activity in [25] came to 20%; in data set [26] it was 40%.

The values above are taken from ChEMBL document CHEMBL3272249, “Esters of N-tert-butylarterenol. Long-acting new bronchodilators with reduced cardiac effects” (J Med Chem, 1976).
